The test system of experiment [1] is WI-38. As to the kind of experiment: Cytostatic concentration against WI-38 cells. It counts as functional, Homo sapiens.
A short description of experiment [2]: Percent toxicity at 32 ug/mL on OH-I cells; range 50-100 %. It counts as functional, Homo sapiens. The method in brief:
(§1)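 Static toxicity test on uninfected OH-I monolayers at or near 100% confluency, in 2% McCoy's with 0.25% DMSO. Compound given at the three highest concentrations (100, 32, 10 ug/mL). Monolayer reduction was scored against cell control; 50% or greater reduction counted as cytotoxic.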

Experiment [3] in a line: Effective concentration dissolved in DMSO against HRV serotype 39 in OH-I cells by multiple-cycle CPE inhibition assay; microscopic. It counts as functional, cell-based, Homo sapiens. The method in brief:
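Multiple-cycle CPE inhibition assay, HRV serotype 39 (ATCC), 85% confluent OH-I monolayers in 2% McCoy's, 0.25% DMSO final. Triplicate wells received compound then three serial log virus dilutions. EC50 taken as the concentration giving 50% CPE inhibition.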

Experiment [4] deals with WI-38. Put plainly: Effective concentration dissolved in DMSO against HRV serotype 39 in WI-38 cells by multiple-cycle CPE inhibition assay; microscopic. It counts as functional, cell-based. Particulars: Homo sapiens. A digest of the protocol: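 Multiple-cycle CPE assay with HRV serotype 39 on 100% confluent WI-38 fibroblasts in 5% EMEM, 0.5% DMSO final. Triplicate monolayers received compound at 32, 10, 3.2, 1.0, 0.1 ug/mL plus three serial log virus dilutions. Read only microscopically (staining too weak) after virus controls reached 80–100% CPE at 32–320 TCID50. EC50 is the concentration giving 50% CPE inhibition.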

Experiment [5] in a line: Effective concentration dissolved in DMSO against HRV serotype 39 in OH-I cells by multiple-cycle CPE inhibition assay; spectrophotometric. It is filed as functional, cell-based, Homo sapiens. A digest of the protocol: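 HRV serotype 39 CPE inhibition assay in triplicate 85% confluent OH-I monolayers, 2% McCoy's, 0.25% DMSO final, compound at 100–0.1 ug/mL. Once virus controls reached 80–100% CPE (32–320 TCID50), cells were stained with 0.4% crystal violet for 20–30 min at room temperature, destained with 30% methanol/10% acetic acid, and OD read at 550 nm. EC50 is the concentration giving a 50% OD increase versus virus control, from Chou–Chou dose-effect analysis.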

A short description of experiment [6]: Percent toxicity at 10 ug/mL on OH-I cells. It counts as functional, Homo sapiens. The method in brief: as §1
Experiment [7] can be described thus: Percent toxicity at 100 ug/mL on OH-I cells; range 50-100 %. It is filed as functional, Homo sapiens. A digest of the protocol:
as §1

Experiment [8] in a line: Percent toxicity at 10 ug/mL on OH-I cells; range 50-100 %. It is filed as functional, Homo sapiens. A digest of the protocol: as §1
The test system of experiment [9] is WI-38. As to the kind of experiment: Percent toxicity at 32 ug/mL on WI-38 cells. It is filed as functional, Homo sapiens. The method in brief: (§2)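 Static toxicity test on uninfected WI-38 monolayers at or near 100% confluency, in 5% EMEM with 0.5% DMSO. Compound given at the three highest concentrations (32, 10, 3.2 ug/mL). Monolayer reduction was scored against cell control; 50% or greater reduction counted as cytotoxic.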

For experiment [10], the system named is WI-38. Put plainly: Percent toxicity at 10 ug/mL on WI-38 cells. It counts as functional, Homo sapiens. The method in brief: as §2

Bounds are passed on as bounds.

Molecule `Cc1cc(CCCOc2c(C)cc(-c3noc(C(F)(F)F)n3)cc2C)on1` [PLECONARIL] came in with a Cytostatic concentration with WI-38 [1] of 30 µg/mL.

As for `CC1(C)CCc2cc(CN3CCN(c4ncc(C(F)(F)F)cc4Cl)CC3)ccc2O1`, the Toxicity in [2] is reported as 100%; in [6] it was 30%; in experiment [7] it was 100%. For the same molecule, the EC50 in [3] is 35.7 µM; in the experiment on WI-38 [4] it was under 72.7 µM; in experiment [5], 32.1 µM.

Turning to `O=C(Nc1ccc(SC(F)(F)F)cc1)Nc1ccc(-n2ccc(C(F)(F)F)n2)cc1`, the Toxicity in experiment [8] was 100%; in experiment [2], 100%; with WI-38 [9] it was “<=50%”; in the experiment on WI-38 [10], “<=50%”; in [7], 100%. The figures for the EC50 (in experiment [3]; with WI-38 [4]; in experiment [5]) were 247 µM, 11.2 µM and 246 µM, respectively.

With `CCOC(=O)/C=C/[C@H](C[C@@H]1CCNC1=O)NC(=O)[C@@H](CC(=O)[C@@H](NC(=O)c1cc(C)on1)C(C)C)Cc1ccc(F)cc1` [RUPINTRIVIR], the Cytostatic concentration in the experiment with WI-38 [1] is over 100 µg/mL.

On to `COc1cc2c(cc1OC)C(C)N(C(=O)Nc1ccc(OC(F)(F)F)cc1)CC2` (stereo not drawn), for which the Toxicity in experiment [8], in experiment [2] and in experiment [7] was 100% throughout. Moreover, the figures for the EC50 (in [3]; in the experiment on WI-38 [4]; in [5]) were 121 µM, under 78 µM and 4.9 µM, respectively.

In the case of `COC(=O)c1ccc(CSc2nnc(-c3ccc4ncccc4c3)n2C)cc1`, the EC50 was 142 µM in [3], under 82 µM in the experiment on WI-38 [4] and 88.4 µM in experiment [5]. Further, the Toxicity in [7] stood at 30%.

In the case of `Cc1csc2c(N3CCN(C(=O)Nc4ccc(OC(F)(F)F)cc4)CC3)ncnc12`, the Toxicity in [8], in [2] and in [7] was 100% each time. Moreover, the half-maximal effective concentration (EC50) in experiment [3] turned out to be 7.3 µM; with WI-38 [4], 48 µM; in experiment [5], 4.3 µM.

For the molecule `CC1(C)CCc2cc(CN3CCN(c4ccc(C(F)(F)F)cn4)CC3)ccc2O1`, the Toxicity in experiment [2] turned out to be 100%; in [6], 30%; in [7] it was 100%. Besides, the figures for the EC50 (in experiment [3]; in the experiment with WI-38 [4]; in experiment [5]) were 15 µM, 165 µM and 17 µM, respectively.

The term EC50 denotes the midpoint of the concentration-response curve. Read a high EC50 as lower potency in that assay.

The values are drawn from ChEMBL document CHEMBL1140439, “Pharmacophore modeling, docking, and principal component analysis based clustering: combined computer-assisted approaches to identify new inhibitors of the human rhinovirus coat protein” (J Med Chem, 2005).
